According to ChEMBL document CHEMBL1153305, “Preparation and characterization of N-(3-pyridinyl) spirocyclic diamines as ligands for nicotinic acetylcholine receptors” (Bioorg Med Chem Lett, 2009):
The source made the active and inactive calls. No cut-off for these calls is given here.

Key:
[1] = target: Neuronal acetylcholine receptor; alpha4/beta2 (Rattus norvegicus, UniProt P09483+P12390); test: Displacement of [3H]cytisine from alpha4beta2 nAChR in rat brain membrane; type: cell membranes
[2] = target: T1, Neuronal acetylcholine receptor; alpha4/beta2 (Homo sapiens, UniProt P17787+P43681); test: Agonist activity at human recombinant alpha4beta2 nAChR expressed in human IMR32 cells assessed as calcium dynamics by FLIPR assay; type: functional, cell-based
How it was run: (§1)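 A cell line expressing human recombinant α4β2 nAChR. Agonism was read as intracellular Ca2+ dynamics by FLIPR. Values are averages of six replicates.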

[3] = target: T1, Neuronal acetylcholine receptor; alpha4/beta2; test: Agonist activity at human recombinant alpha4beta2 nAChR expressed in human IMR32 cells assessed as calcium dynamics by FLIPR assay relative to nicotine; type: functional, cell-based; how it was run: as §1
[4] = target: T2, Neuronal acetylcholine receptor; alpha3/beta4 (Homo sapiens, UniProt P30926+P32297); test: Agonist activity at human […] nAChR expressed in human IMR32 cells assessed as calcium dynamics by FLIPR assay; type: functional, cell-based, IMR-32
How it was run: (§2)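 Endogenous α3β4* nAChR in the human neuroblastoma line IMR-32. Agonism was measured as intracellular Ca2+ dynamics by FLIPR, testing up to 100 μM. Values are averages of six replicates.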

[5] = target: T2, Neuronal acetylcholine receptor; alpha3/beta4; test: Agonist activity at human […] nAChR expressed in human IMR32 cells assessed as calcium dynamics by FLIPR assay relative to nicotine; type: functional, cell-based; conditions: IMR-32; how it was run: as §2
[6] = system: Mus musculus; test: Analgesic activity in mouse at 62 umol/kg, ip; type: functional, organism-based
How it was run: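 Mouse hot plate analgesia model. The compound was given ip, with 62 μmol/kg as the highest dose tested.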

[7] = system: Mus musculus; test: Analgesic activity in mouse assessed hypolocomotion at 65 umol/kg, ip; type: functional, organism-based
[8] = system: Mus musculus; test: Decrease in body temperature in mouse at 65 umol/kg, ip; type: functional, organism-based
[9] = system: Mus musculus; test: Toxicity in mouse assessed as behavioral effect at 65 mg/kg, ip; type: organism-based; set-up: dose 65 mg/kg, route intraperitoneal; conditions: in vivo

T1 sequence (P17787 whole entry): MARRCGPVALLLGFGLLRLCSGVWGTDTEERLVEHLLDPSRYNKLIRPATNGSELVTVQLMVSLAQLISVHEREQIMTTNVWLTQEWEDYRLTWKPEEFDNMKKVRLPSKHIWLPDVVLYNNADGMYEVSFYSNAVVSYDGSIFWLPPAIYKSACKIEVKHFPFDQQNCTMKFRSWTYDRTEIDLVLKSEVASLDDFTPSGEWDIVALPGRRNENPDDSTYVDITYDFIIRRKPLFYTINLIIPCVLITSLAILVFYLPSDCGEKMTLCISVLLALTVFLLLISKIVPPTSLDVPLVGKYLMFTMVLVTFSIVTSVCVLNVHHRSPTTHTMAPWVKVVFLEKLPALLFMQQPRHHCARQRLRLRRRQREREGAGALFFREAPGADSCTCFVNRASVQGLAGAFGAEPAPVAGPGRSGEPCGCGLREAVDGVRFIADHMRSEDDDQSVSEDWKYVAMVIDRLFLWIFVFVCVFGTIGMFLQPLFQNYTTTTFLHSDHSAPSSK
T1 sequence (P43681 whole entry): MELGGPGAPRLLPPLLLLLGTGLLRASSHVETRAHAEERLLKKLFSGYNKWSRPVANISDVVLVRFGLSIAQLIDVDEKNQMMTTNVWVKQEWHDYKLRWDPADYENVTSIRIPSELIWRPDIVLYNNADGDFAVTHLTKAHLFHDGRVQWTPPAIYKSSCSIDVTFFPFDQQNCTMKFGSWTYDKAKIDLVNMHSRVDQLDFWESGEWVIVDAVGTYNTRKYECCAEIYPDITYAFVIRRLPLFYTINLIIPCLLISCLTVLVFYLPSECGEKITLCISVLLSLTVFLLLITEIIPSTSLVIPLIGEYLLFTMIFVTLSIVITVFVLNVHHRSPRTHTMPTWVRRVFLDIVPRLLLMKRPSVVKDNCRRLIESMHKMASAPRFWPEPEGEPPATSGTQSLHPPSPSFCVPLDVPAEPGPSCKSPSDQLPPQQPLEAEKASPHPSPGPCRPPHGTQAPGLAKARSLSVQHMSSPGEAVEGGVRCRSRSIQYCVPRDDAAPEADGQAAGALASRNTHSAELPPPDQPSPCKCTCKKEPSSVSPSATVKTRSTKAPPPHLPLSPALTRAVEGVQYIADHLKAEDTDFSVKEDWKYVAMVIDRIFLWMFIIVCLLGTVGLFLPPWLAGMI
T2 sequence (P30926 whole entry): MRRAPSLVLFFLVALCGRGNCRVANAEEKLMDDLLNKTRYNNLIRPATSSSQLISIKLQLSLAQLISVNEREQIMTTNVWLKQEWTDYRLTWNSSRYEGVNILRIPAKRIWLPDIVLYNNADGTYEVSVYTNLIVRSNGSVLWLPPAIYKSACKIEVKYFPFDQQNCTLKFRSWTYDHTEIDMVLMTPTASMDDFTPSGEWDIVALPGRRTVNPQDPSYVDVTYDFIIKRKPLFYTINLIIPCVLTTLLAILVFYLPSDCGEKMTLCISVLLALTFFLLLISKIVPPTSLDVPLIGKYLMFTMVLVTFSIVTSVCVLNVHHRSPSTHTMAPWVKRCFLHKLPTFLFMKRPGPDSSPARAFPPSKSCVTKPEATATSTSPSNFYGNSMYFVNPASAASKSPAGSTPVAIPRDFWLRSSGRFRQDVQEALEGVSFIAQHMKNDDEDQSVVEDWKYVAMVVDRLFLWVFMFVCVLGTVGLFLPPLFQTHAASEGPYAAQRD
T2 sequence (P32297 whole entry): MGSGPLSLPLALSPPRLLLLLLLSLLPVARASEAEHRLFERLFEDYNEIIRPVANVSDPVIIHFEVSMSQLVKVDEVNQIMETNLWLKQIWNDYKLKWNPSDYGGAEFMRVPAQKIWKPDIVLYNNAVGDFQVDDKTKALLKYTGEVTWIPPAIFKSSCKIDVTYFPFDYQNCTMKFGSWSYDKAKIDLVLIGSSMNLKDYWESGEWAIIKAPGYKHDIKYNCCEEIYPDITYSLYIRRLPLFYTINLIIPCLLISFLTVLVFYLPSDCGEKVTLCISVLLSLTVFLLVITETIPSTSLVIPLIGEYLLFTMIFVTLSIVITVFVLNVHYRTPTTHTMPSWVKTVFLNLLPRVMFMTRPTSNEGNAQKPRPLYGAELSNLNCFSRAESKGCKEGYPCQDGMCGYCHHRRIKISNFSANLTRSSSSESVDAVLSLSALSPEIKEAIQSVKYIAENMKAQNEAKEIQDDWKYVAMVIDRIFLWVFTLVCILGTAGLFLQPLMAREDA
Chain of Neuronal acetylcholine receptor; alpha4/beta2 (Rattus norvegicus, UniProt P09483+P12390) (P09483 whole entry): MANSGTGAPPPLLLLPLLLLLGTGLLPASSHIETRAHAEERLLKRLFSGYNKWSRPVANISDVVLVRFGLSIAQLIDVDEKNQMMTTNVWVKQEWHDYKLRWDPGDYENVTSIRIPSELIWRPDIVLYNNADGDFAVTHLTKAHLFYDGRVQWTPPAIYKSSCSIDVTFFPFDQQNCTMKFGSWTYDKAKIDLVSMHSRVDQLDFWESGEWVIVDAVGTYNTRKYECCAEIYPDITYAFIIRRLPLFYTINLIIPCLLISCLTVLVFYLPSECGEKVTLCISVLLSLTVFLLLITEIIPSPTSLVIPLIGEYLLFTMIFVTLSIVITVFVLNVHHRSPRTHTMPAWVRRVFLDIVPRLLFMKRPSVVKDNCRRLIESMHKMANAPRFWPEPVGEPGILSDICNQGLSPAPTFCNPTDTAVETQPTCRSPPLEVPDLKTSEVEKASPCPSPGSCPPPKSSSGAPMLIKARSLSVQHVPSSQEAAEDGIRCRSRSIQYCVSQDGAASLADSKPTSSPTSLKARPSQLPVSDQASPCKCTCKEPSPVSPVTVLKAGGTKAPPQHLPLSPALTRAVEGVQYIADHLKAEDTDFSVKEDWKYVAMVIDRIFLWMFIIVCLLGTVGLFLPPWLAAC
Chain of Neuronal acetylcholine receptor; alpha4/beta2 (Rattus norvegicus, UniProt P09483+P12390) (P12390 whole entry): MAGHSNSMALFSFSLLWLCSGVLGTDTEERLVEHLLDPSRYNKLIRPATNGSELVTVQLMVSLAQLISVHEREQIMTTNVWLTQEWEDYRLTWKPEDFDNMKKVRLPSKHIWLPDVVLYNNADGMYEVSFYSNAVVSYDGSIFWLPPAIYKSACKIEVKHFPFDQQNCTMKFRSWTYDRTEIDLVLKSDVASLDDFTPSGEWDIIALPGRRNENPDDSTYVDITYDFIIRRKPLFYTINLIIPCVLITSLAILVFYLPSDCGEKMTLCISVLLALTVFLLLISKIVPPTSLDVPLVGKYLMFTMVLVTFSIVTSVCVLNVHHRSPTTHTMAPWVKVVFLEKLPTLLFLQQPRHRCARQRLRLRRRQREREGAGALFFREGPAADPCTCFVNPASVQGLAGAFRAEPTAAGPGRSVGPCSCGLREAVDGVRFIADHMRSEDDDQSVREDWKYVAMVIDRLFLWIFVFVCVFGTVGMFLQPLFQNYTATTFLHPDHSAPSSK

SMILES: Clc1ccc(N2CCC3(CCN3)C2)cn1 (stereo not drawn)
- Ki [1]: 21 nM
- EC50 [2]: 2500 nM
- Activity [3]: 48%
- EC50 [4]: 6900 nM
- Activity [5]: 23%
- Activity [6]: Active
- Activity [7]: Active
- Activity [8]: Active

SMILES: c1cncc(N2CC3CNC3C2)c1 (stereo not drawn)
- Ki [1]: 1.2 nM
- EC50 [2]: 1600 nM
- Activity [3]: 122%
- EC50 [4]: 6100 nM
- Activity [5]: 90%

SMILES: Clc1ccc(N2CCC3(CCCN3)C2)cn1 (stereo not drawn)
- Ki [1]: 48 nM
- EC50 [2]: > 100000 nM
- Activity [3]: 6%
- EC50 [4]: > 100000 nM
- Activity [5]: 8%

SMILES: Clc1ccc(C2CC3CCC2N3)cn1 (stereo not drawn)
- Activity [3]: 154%
- Activity [5]: 132%

SMILES: Clc1ccc(OC[C@H]2CCN2)cn1 [TEBANICLINE]
- Ki [1]: 0.048 nM
- EC50 [2]: 20 nM
- Activity [3]: 115%
- EC50 [4]: 190 nM
- Activity [5]: 169%

SMILES: Clc1ccc(N2CCC3(CCNC3)C2)cn1 (stereo not drawn)
- Ki [1]: 240 nM
- EC50 [2]: > 100000 nM
- Activity [3]: 9%
- EC50 [4]: > 100000 nM
- Activity [5]: 2%

SMILES: c1cncc(N2CC3CC2CN3)c1 (stereo not drawn)
- EC50 [4]: 6400 nM
- Activity [5]: 108%

SMILES: c1cncc(N2CCC3(CCN3)C2)c1 (stereo not drawn)
- Ki [1]: 11 nM
- EC50 [2]: 25000 nM
- Activity [3]: 44%
- EC50 [4]: > 100000 nM
- Activity [5]: 4%
- Activity [9]: Non-toxic

SMILES: c1cncc(N2CCC3(CCCN3)C2)c1 (stereo not drawn) [TC-2216]
- Ki [1]: 33 nM
- EC50 [2]: > 100000 nM
- Activity [3]: 20%
- EC50 [4]: > 100000 nM
- Activity [5]: 15%

SMILES: c1cncc(N2CCC3(CCNC3)C2)c1 (stereo not drawn)
- Ki [1]: 74 nM
- EC50 [2]: > 100000 nM
- Activity [3]: 4%
- EC50 [4]: > 100000 nM
- Activity [5]: 10%
